Test results as given in ChEMBL document CHEMBL3351464, “Identifying novel selective non-nucleoside DNA methyltransferase 1 inhibitors through docking-based virtual screening” (J Med Chem, 2014).
pIC50: −log10 of the molar value. Activity calls are given as the source filed them. No cut-off for these calls is given here.

system: not listed separately; assay: Binding affinity to DNA (unknown origin) at 0.0625 to 0.5 mM by ethidium bromide dye based agarose gel electrophoresis method

| SMILES | Activity |
| --- | --- |
| COc1cccc2c1C(=O)c1c(O)c3c(c(O)c1C2=O)C[C@@](O)(C(=O)CO)C[C@@H]3O[C@H]1C[C@H](N)[C@H](O)[C@H](C)O1 | Active |
| Cc1cc(Nc2ccc(NC(=O)c3ccc(Nc4ccnc5ccccc45)cc3)cc2)nc(N)n1 | Active |

molecular target: DNA (cytosine-5)-methyltransferase 1 (Mus musculus) (UniProt P13864); assay: Inhibition of N-terminal His6-tagged mouse DNMT1 (731 to 1602 residues) expressed in Escherichia coli BL21 (DE3) at 50 uM incubated for 15 mins before addition of [3H]-SAM and poly(dI-dC).poly(dI-dC) by liquid scintillation counting based radioactive methylation assay
Sequence (P13864 whole entry, the tested form may be a part): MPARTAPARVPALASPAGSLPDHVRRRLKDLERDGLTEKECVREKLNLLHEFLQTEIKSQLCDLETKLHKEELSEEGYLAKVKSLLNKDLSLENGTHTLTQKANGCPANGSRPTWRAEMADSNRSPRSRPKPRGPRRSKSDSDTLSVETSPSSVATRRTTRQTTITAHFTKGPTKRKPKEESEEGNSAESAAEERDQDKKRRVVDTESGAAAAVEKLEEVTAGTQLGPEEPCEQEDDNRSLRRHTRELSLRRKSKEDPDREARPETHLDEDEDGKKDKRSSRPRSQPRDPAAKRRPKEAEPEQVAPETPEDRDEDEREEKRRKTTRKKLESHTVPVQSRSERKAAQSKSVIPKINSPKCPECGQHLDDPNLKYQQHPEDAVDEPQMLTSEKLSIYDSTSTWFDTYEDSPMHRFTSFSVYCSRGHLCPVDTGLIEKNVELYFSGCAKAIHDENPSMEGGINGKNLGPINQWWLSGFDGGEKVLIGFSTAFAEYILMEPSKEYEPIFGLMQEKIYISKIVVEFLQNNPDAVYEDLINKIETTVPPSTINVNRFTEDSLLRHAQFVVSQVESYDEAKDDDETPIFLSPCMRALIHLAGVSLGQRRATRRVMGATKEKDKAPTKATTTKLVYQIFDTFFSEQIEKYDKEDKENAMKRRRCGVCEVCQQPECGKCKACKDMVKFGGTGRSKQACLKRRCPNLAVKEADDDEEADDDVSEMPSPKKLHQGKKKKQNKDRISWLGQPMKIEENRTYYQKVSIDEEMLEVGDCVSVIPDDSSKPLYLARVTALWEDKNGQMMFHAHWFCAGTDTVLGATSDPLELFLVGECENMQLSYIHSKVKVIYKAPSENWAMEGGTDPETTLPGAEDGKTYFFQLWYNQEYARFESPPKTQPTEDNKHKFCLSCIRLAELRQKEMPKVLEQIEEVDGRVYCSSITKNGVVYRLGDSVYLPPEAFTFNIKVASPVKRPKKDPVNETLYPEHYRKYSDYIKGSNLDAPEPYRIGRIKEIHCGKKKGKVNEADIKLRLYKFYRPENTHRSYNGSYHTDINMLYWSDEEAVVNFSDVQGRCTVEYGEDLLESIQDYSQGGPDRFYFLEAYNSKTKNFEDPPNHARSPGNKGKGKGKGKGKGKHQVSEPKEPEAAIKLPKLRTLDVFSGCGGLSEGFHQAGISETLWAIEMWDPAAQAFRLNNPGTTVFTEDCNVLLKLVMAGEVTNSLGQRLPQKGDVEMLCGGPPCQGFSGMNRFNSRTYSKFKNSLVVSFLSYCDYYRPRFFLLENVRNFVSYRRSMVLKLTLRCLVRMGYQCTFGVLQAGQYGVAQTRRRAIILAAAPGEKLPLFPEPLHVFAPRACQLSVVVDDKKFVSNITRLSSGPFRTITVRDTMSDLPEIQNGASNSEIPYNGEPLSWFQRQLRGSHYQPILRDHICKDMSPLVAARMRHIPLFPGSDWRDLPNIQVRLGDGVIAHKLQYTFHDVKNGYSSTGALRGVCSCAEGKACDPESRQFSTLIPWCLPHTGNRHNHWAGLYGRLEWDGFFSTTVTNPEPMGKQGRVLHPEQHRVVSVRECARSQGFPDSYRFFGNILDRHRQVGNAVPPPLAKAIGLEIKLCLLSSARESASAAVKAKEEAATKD
Method in brief: (§1)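 Enzyme was preincubated with compound for 15 min at room temperature, then reacted for 60 min at 37°C. Products were filter-captured, washed and counted by scintillation. IC50 came from a nonlinear dose-response fit; single-point tests used 50 µM.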

| SMILES | inhibition |
| --- | --- |
| CC1CCN(CC(O)Cn2c3ccccc3c3ccccc32)CC1 (racemic) | 52.4% |
| OC(CNCc1ccccc1)Cn1c2c(c3ccccc31)CCCC2 (racemic) | 62.9% |
| OC(CNCCc1c[nH]c2ccccc12)Cn1c2ccc(Cl)cc2c2cc(Cl)ccc21 (racemic) | 89.5% |
| OC(CNCCc1ccccc1)Cn1c2ccccc2c2ccccc21 (racemic) | 73.9% |
| COCCNCC(O)Cn1c2ccccc2c2ccccc21 (racemic) | 71% |
| OCCNCC(O)Cn1c2ccc(Br)cc2c2cc(Br)ccc21 (racemic) | 99.7% |
| CCCN(CCC)CC(O)Cn1c2ccccc2c2ccccc21 (racemic) | 5.5% |
| CNCC(O)Cn1c(C)c(C)c2ccccc21 (racemic) | 1.1% |
| COc1ccc(NCC(O)Cn2c3ccccc3c3ccccc32)cc1 (racemic) | 0.6% |
| Cc1c(C)n(CC(O)CNC2CCCCC2)c2ccccc12 (racemic) | 2.4% |
| OC(CN1CCOCC1)Cn1c2ccccc2c2ccccc21 (racemic) | -5% |
| OC(CNC1CC1)Cn1c2ccccc2c2ccccc21 (racemic) | 42.6% |
| OC(CNCC1CCCO1)Cn1c2ccccc2c2ccccc21 (racemic) | 40.1% |
| OC(CNCCOc1ccccc1)Cn1c2ccccc2c2ccccc21 (racemic) | 29.7% |
| OCCCNCC(O)Cn1c2ccccc2c2ccccc21 (racemic) | 42.5% |

system: CAPAN-1; assay: Antiproliferative activity against human Capan1 cells assessed as inhibition of cell proliferation at 1.25 to 10 uM after 24 to 72 hrs by MTT assay; type: functional, cell-based
Method in brief: (§2)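 HCT116 maintained in McCoy's 5A and Capan-1 in DMEM, each with 10% FBS, at 37°C under 5% CO2. Cells were exposed to a range of compound concentrations from DMSO stocks, with DMSO-matched controls. Viability was read by MTT absorbance at 490 nm, and percent proliferation was normalized to control cells.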

| SMILES | inhibition |
| --- | --- |
| O[C@H](CNCCc1c[nH]c2ccccc12)Cn1c2ccccc2c2ccccc21 | Active |
| O[C@@H](CNCCc1c[nH]c2ccccc12)Cn1c2ccccc2c2ccccc21 | Active |
| CC(C)NC[C@@H](O)COC(Cn1c2ccccc2c2ccccc21)Cn1c2ccccc2c2ccccc21 | Active |
| CC(C)NC[C@H](O)COC(Cn1c2ccccc2c2ccccc21)Cn1c2ccccc2c2ccccc21 | Active |

molecular target: DNA (cytosine-5)-methyltransferase 1 (Mus musculus, UniProt P13864); assay: Inhibition of N-terminal His6-tagged mouse DNMT1 (731 to 1602 residues) expressed in Escherichia coli BL21 (DE3) incubated for 15 mins before addition of [3H]-SAM and poly(dI-dC).poly(dI-dC) by liquid scintillation counting based radioactive methylation assay; method in brief: as §1
Sequence (P13864 whole entry, the tested form may be a part): as above

| SMILES | pIC50 |
| --- | --- |
| O[C@H](CNCCc1c[nH]c2ccccc12)Cn1c2ccccc2c2ccccc21 | 5.14 |
| O[C@@H](CNCCc1c[nH]c2ccccc12)Cn1c2ccccc2c2ccccc21 | 4.81 |
| CC(C)NC[C@@H](O)COC(Cn1c2ccccc2c2ccccc21)Cn1c2ccccc2c2ccccc21 | 5.60 |
| CC(C)NC[C@H](O)COC(Cn1c2ccccc2c2ccccc21)Cn1c2ccccc2c2ccccc21 | 5.74 |
| CC1CCN(CC(O)Cn2c3ccccc3c3ccccc32)CC1 (racemic) | 4.08 |
| OC(CNCc1ccccc1)Cn1c2c(c3ccccc31)CCCC2 (racemic) | 4.09 |
| OC(CNCCc1c[nH]c2ccccc12)Cn1c2ccc(Cl)cc2c2cc(Cl)ccc21 (racemic) | 5.60 |
| OC(CNCCc1ccccc1)Cn1c2ccccc2c2ccccc21 (racemic) | 4.68 |
| COCCNCC(O)Cn1c2ccccc2c2ccccc21 (racemic) | 4.53 |
| OCCNCC(O)Cn1c2ccc(Br)cc2c2cc(Br)ccc21 (racemic) | 4.85 |

molecular target: DNA (cytosine-5)-methyltransferase 1 (Mus musculus) (UniProt P13864); assay: Inhibition of N-terminal His6-tagged mouse DNMT1 (731 to 1602 residues) at 200 uM expressed in Escherichia coli BL21 (DE3) incubated for 2 hrs using S-adenosylmethionine by ELISA
Method in brief: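 Mouse DNMT1 was purified by HisTrap, SUMO-tag cleavage, heparin and gel filtration. 200 nM enzyme was incubated with 200 μM compound (1% DMSO) and AdoMet in DNMT assay buffer at 37°C for 2 h. Capture and detection antibodies were then applied, followed by developer for 10 min at room temperature. Absorbance was read at 450 nm, with AdoHcy as reference.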

| SMILES | inhibition |
| --- | --- |
| Nc1ncnc2c1ncn2[C@@H]1O[C@H](CSCC[C@H](N)C(=O)O)[C@@H](O)[C@H]1O | Active |

system: HCT-116; assay: Antiproliferative activity against human HCT116 cells assessed as inhibition of cell proliferation at 1.25 to 10 uM after 24 to 72 hrs by MTT assay; type: functional, cell-based; method in brief: as §2

| SMILES | inhibition |
| --- | --- |
| O[C@H](CNCCc1c[nH]c2ccccc12)Cn1c2ccccc2c2ccccc21 | Active |
| O[C@@H](CNCCc1c[nH]c2ccccc12)Cn1c2ccccc2c2ccccc21 | Active |
| CC(C)NC[C@@H](O)COC(Cn1c2ccccc2c2ccccc21)Cn1c2ccccc2c2ccccc21 | Active |
| CC(C)NC[C@H](O)COC(Cn1c2ccccc2c2ccccc21)Cn1c2ccccc2c2ccccc21 | Active |
